What was measured:
[1] = target: T1, 5-hydroxytryptamine receptor 1A (Rattus norvegicus, UniProt P19327); assay: Compound was tested for the displacement of [3H]-8-OH- DPAT from rat brain 5-hydroxytryptamine 1A receptor
T1 sequence (P19327 whole entry): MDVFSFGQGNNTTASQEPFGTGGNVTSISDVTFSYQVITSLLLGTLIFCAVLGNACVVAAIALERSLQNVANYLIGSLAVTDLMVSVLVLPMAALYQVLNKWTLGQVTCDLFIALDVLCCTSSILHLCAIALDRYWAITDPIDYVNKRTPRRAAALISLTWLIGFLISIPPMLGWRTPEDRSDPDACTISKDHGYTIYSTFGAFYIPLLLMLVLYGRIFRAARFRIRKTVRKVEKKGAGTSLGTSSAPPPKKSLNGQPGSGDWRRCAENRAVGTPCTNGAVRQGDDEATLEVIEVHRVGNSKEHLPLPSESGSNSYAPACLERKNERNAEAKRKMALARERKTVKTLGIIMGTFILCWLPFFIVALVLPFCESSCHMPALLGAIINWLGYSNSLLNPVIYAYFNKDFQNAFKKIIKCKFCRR
How it was run: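 Pooled rat hippocampal membranes were preincubated at 37 °C. Buffer was 50 mM Tris HCl pH 7.4 with 0.5 mM Na2EDTA, 10 mM MgCl2, 0.1% Na ascorbate and pargyline. 200–400 μg protein was incubated with [3H]-8-OH-DPAT for 15 min at 37 °C, then GF/C filtered and scintillation counted. Nonspecific binding was defined with 10 μM 5-HT. Triplicate tubes.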

[2] = target: 5-hydroxytryptamine receptor 2A (Homo sapiens, UniProt P28223); assay: Compound was tested for the displacement of [125I]-DOI from clone human 5-hydroxytryptamine 2A receptor
How it was run: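 Membranes from AV12 hamster fibroblasts stably expressing human 5-HT2A or 5-HT2C. [125I]DOI was about 0.07–0.15 nM final. Buffer was 50 mM Tris-HCl pH 7.4 with 10 μM pargyline, 9.75 mM MgCl2, 0.5 mM Na2-EDTA and 0.1% Na ascorbate. Incubation was 30 min at 37 °C with about 40 μg protein (2A) or 30 μg (2C). Nonspecific binding used 1 μM ketanserin (2A) or 10 μM mianserin (2C). Read by gamma counting; sigmoid nonlinear regression.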

[3] = target: 5-hydroxytryptamine receptor 2B (Homo sapiens, UniProt P41595); assay: Compound was tested for the displacement of [3H]5-HT from clone human 5-hydroxytryptamine 2B receptor
How it was run: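 Membranes from AV12 cells stably expressing human 5-HT2B, 100–150 μg protein. [3H]-5-HT was about 2 nM (1.7–2.5 nM) final. Buffer was 50 mM Tris pH 7.4 with 3 mM CaCl2, 10 μM pargyline and 0.1% ascorbic acid. Drug dilutions spanned 6 log units. Incubation was 15 min at 37 °C. Nonspecific binding used 10 μM 5-HT or 1-NP. PEI-soaked GF/B filtration, scintillation counting, triplicate, sigmoid nonlinear regression.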

[4] = system: Rattus norvegicus; assay: Percentage of animals failing to emit 50 lever presses within 15 min in DOI trained rats at a compound dose of 16 mg/kg; format: functional
How it was run: (§1)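 Male Sprague–Dawley rats (200–220 g) in a two-lever, FR50 food-reinforced task. Rats were trained to discriminate saline from LSD tartrate (0.08 mg/kg), DOI HCl (0.4 mg/kg) or LY293284 (0.025 mg/kg) in 15-min sessions. %SDL is the share of rats making over 80% of presses on the drug lever. %D is the share failing to make 50 presses within 15 min. ED50 by Litchfield–Wilcoxon log-probit.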

[5] = system: Rattus norvegicus; assay: Percentage of animals failing to emit 50 lever presses within 15 min in DOI trained rats at a compound dose of 2 mg/kg; format: functional; how it was run: as §1
[6] = system: Rattus norvegicus; assay: Percentage of animals failing to emit 50 lever presses within 15 min in DOI trained rats at a compound dose of 4 mg/kg; format: functional; how it was run: as §1
[7] = system: Rattus norvegicus; assay: Percentage of animals failing to emit 50 lever presses within 15 min in DOI trained rats at a compound dose of 8 mg/kg; format: functional; how it was run: as §1
[8] = system: Rattus norvegicus; assay: Percentage of animals failing to emit 50 lever presses within 15 min in LSD trained rats at a compound dose of 0.5 mg/kg; format: functional; how it was run: as §1
[9] = system: Rattus norvegicus; assay: Percentage of animals failing to emit 50 lever presses within 15 min in LSD trained rats at a compound dose of 1.0 mg/kg; format: functional; how it was run: as §1
[10] = system: Rattus norvegicus; assay: Percentage of animals failing to emit 50 lever presses within 15 min in LSD trained rats at a compound dose of 16 mg/kg; format: functional; how it was run: as §1
[11] = system: Rattus norvegicus; assay: Percentage of animals failing to emit 50 lever presses within 15 min in LSD trained rats at a compound dose of 2.0 mg/kg; format: functional; how it was run: as §1
[12] = system: Rattus norvegicus; assay: Percentage of animals failing to emit 50 lever presses within 15 min in LSD trained rats at a compound dose of 4.0 mg/kg; format: functional
How it was run: (§2)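 Two-lever drug discrimination in male Sprague–Dawley rats (200–220 g at start), trained against saline on LSD tartrate (0.08 mg/kg), DOI HCl (0.4 mg/kg) or LY293284 (0.025 mg/kg). FR50 food-pellet reinforcement, levers counterbalanced, 15-min sessions at 22–24 °C. %D is the share of tested rats not completing 50 lever presses within 15 min.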

[13] = system: Rattus norvegicus; assay: Percentage of animals failing to emit 50 lever presses within 15 min in […] trained rats at a compound dose of 16 mg/kg; format: functional; how it was run: as §2
[14] = system: Rattus norvegicus; assay: Percentage of animals failing to emit 50 lever presses within 15 min in […] trained rats at a compound dose of 4 mg/kg; format: functional; how it was run: as §2
[15] = system: Rattus norvegicus; assay: Percentage of animals emitting >80% of lever presses in DOI trained rats at a compound dose of 12.6 uM/Kg; format: functional; how it was run: as §1
[16] = system: Rattus norvegicus; assay: Percentage of animals emitting >80% of lever presses in DOI trained rats at a compound dose of 25.3 uM/Kg; format: functional; how it was run: as §1
[17] = system: Rattus norvegicus; assay: Percentage of animals emitting >80% of lever presses in DOI trained rats at a compound dose of 50.6 uM/Kg; format: functional; how it was run: as §1
[18] = system: Rattus norvegicus; assay: Percentage of animals emitting >80% of lever presses in DOI trained rats at a compound dose of 6.32 uM/Kg; format: functional; how it was run: as §1
[19] = system: Rattus norvegicus; assay: Percentage of animals emitting >80% of lever presses in LSD trained rats at a compound dose of 1.58 uM/Kg; format: functional; how it was run: as §1
[20] = system: Rattus norvegicus; assay: Percentage of animals emitting >80% of lever presses in LSD trained rats at a compound dose of 6.32 uM/Kg; format: functional; how it was run: as §1
[21] = system: Rattus norvegicus; assay: Percentage of animals emitting >80% of lever presses in […] trained rats at a compound dose of 12.6 uM/Kg; format: functional; how it was run: as §1
[22] = system: Rattus norvegicus; assay: Percentage of animals emitting >80% of lever presses in […] trained rats at a compound dose of 25.3 uM/Kg; format: functional; how it was run: as §1
[23] = system: Rattus norvegicus; assay: Percentage of animals emitting >80% of lever presses in […] trained rats at a compound dose of 50.6 uM/Kg; format: functional; how it was run: as §1
[24] = system: Rattus norvegicus; assay: Percentage of animals emitting >80% of lever presses in […] trained rats at a compound dose of 6.32 uM/Kg; format: functional; how it was run: as §1
[25] = system: Rattus norvegicus; assay: Percentage of animals emitting >80% of lever presses in LSD trained rats at a compound dose of 12.6 uM/Kg; format: functional; how it was run: as §1

Chain of 5-hydroxytryptamine receptor 2A (P28223 whole entry): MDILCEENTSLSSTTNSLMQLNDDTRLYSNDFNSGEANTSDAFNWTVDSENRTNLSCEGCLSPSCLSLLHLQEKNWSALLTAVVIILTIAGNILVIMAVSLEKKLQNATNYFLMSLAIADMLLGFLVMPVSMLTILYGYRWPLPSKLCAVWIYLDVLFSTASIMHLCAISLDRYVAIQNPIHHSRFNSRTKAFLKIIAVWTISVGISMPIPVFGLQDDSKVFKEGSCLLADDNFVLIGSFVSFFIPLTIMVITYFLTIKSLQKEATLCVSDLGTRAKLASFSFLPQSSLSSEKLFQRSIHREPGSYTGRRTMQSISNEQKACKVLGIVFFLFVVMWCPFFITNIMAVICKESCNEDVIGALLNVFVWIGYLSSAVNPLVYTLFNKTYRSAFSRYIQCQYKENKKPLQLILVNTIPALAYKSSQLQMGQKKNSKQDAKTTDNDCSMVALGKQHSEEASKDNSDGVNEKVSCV
Chain of 5-hydroxytryptamine receptor 2B (P41595 whole entry): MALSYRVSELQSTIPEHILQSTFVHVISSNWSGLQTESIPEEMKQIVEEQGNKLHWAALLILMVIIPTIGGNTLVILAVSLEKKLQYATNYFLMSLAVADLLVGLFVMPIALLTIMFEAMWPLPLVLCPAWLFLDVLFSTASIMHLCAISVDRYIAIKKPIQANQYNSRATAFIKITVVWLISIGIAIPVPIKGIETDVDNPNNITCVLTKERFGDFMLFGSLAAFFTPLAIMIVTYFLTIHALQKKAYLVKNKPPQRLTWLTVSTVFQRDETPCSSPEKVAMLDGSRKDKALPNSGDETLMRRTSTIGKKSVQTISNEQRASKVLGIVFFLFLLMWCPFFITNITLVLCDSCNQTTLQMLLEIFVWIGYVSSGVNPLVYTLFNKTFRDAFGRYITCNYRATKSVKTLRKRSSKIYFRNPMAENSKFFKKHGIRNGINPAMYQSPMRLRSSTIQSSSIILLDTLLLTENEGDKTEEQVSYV

Question: With CN(C)CCc1c[nH]c2sccc12 as the molecule, how does the Ki [1] read?
Answer: Its Ki is 0.184 µM.

Question: What about the Ki [2] of the same molecule?
Answer: The Ki was 0.106 µM.

Question: And the Ki [3]?
Answer: The Ki was 0.483 µM.

Question: What about the D [4] of the same molecule?
Answer: The D was 50%.

Question: What about the D [5] of the same molecule?
Answer: The D was 0%.

Question: And the D [6]?
Answer: The D was 0%.

Question: And the D [7]?
Answer: Its D is 12.5%.

Question: What about the D [8] of the same molecule?
Answer: The D was 22%.

Question: And the D [9]?
Answer: The D was 0%.

Question: What about the D [10] of the same molecule?
Answer: Its D is 50%.

Question: And the D [11]?
Answer: Its D is 0%.

Question: And the D [12]?
Answer: The D was 0%.

Question: What about the D [13] of the same molecule?
Answer: The D was 0%.

Question: And the D [14]?
Answer: The D was 0%.

Question: And the SDL [15]?
Answer: Its SDL is 0%.

Question: And the SDL [16]?
Answer: Its SDL is 0%.

Question: What about the SDL [17] of the same molecule?
Answer: The SDL was 0%.

Question: What about the SDL [18] of the same molecule?
Answer: The SDL was 0%.

Question: What about the SDL [19] of the same molecule?
Answer: Its SDL is 14%.

Question: What about the SDL [20] of the same molecule?
Answer: Its SDL is 9%.

Question: What about the SDL [21] of the same molecule?
Answer: Its SDL is 67%.

Question: What about the SDL [22] of the same molecule?
Answer: The SDL was 58%.

Question: And the SDL [23]?
Answer: Its SDL is 83%.

Question: And the SDL [24]?
Answer: The SDL was 10%.

Question: What about the SDL [25] of the same molecule?
Answer: The SDL was 16.7%.
